pIC50: −log10 of the molar value. The source made the active and inactive calls. The calls are words filed in the database; no cut-off is given here.
Legend:
[1] = system: Human alphaherpesvirus 1; experiment: Antiviral activity against HSV1 KOS infected in human lung fibroblast assessed as inhibition of virus-induced cytopathic effect at 0.32 to 100 uM; assay type: functional, organism-based
Outline: (§1)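 Confluent cell cultures were infected with 100 CCID50 of virus in the presence of test compound at 100, 40, 8, 1.6 and 0.32 μM. Cytopathic effect was scored once it was complete in untreated infected controls.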

[2] = system: Punta Toro virus; experiment: Antiviral activity against Punta Toro virus infected in african green monkey Vero cells assessed as inhibition of virus-induced cytopathic effect at 0.32 to 100 uM; assay type: functional, organism-based; outline: as §1
[3] = system: Coxsackievirus B4; experiment: Antiviral activity against Coxsackievirus B4 infected in african green monkey Vero cells assessed as inhibition of virus-induced cytopathic effect at 0.32 to 100 uM; assay type: functional, organism-based; outline: as §1
[4] = system: Coxsackievirus B4; experiment: Antiviral activity against Coxsackievirus B4 infected in human cervix carcinoma cells assessed as inhibition of virus-induced cytopathic effect at 0.32 to 100 uM; assay type: functional, organism-based; outline: as §1
[5] = system: Human alphaherpesvirus 2; experiment: Antiviral activity against HSV2 G infected in human lung fibroblast assessed as inhibition of virus-induced cytopathic effect at 0.32 to 100 uM; assay type: functional, organism-based; conditions: strain G; outline: as §1
[6] = system: Vaccinia virus; experiment: Antiviral activity against Vaccinia virus infected in human lung fibroblast assessed as inhibition of virus-induced cytopathic effect at 0.32 to 100 uM; assay type: functional, organism-based; conditions: Orthopoxvirus vaccinia
[7] = system: Human immunodeficiency virus 2; experiment: Antiviral activity against HIV2 ROD infected in human CEM cells assessed as inhibition of virus-induced CEM giant cell formation at 0.32 to 100 uM after 4 days; assay type: functional, organism-based; conditions: ISOLATE ROD, CCRF-CEM
Outline: (§2)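 CEM cells (~3 × 10^5 cells/cm³) exposed to 100 CCID50/ml of virus and seeded into wells holding compound dilutions. Incubated 4 days at 37 °C, then giant cell formation examined microscopically.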

[8] = system: Felid alphaherpesvirus 1; experiment: Antiviral activity against Feline herpesvirus infected in feline CRFK cells assessed as inhibition of virus-induced cytopathic effect at 0.32 to 100 uM; assay type: functional, organism-based; outline: as §1
[9] = system: Radical scavenging activity; experiment: Antioxidant activity assessed as DPPH free radical scavenging activity at 100 uM after 20 mins by spectrophotometric analysis; assay type: functional
Outline: (§3)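 0.05 mM DPPH in absolute ethanol mixed with an equal volume of compound in DMSO (final 100 μM). Shaken and left 20 or 60 min, then absorbance read at 517 nm and percent activity calculated. Three replicates, averaged.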

[10] = system: Vesicular stomatitis virus; experiment: Antiviral activity against Vesicular stomatitis virus infected in human cervix carcinoma cells assessed as inhibition of virus-induced cytopathic effect at 0.32 to 100 uM; assay type: functional, organism-based
Outline: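 Confluent human cervix carcinoma (HeLa) cultures received 100 CCID50 of VSV together with the compound at 100, 40, 8, 1.6 or 0.32 μM. Cytopathicity was read at the point of full CPE in infected, untreated control wells.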

[11] = system: L1210; experiment: Cytostatic activity against mouse L1210 cells after 2 days by coulter counter analysis; assay type: functional, cell-based; conditions: L1210, 48 h
Outline: (§4)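 300,000–500,000 cells/ml mixed 1:1 with compound dilutions and incubated at 37 °C for 2 days (L1210) or 3 days (CEM, HeLa). Cell number counted with a Coulter counter; HeLa trypsinized before counting.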

[12] = system: Mammalian orthoreovirus 1; experiment: Antiviral activity against Reovirus-1 infected in african green monkey Vero cells assessed as inhibition of virus-induced cytopathic effect at 0.32 to 100 uM; assay type: functional, organism-based; outline: as §1
[13] = system: Influenza A virus; experiment: Antiviral activity against Influenza A virus H1N1 infected in MDCK cells assessed as inhibition of virus-induced cytopathic effect at 0.32 to 100 uM; assay type: functional, organism-based
Outline: (§5)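 Confluent MDCK monolayers were infected in the presence of the compound at 100, 40, 8, 1.6 and 0.32 μM. Viral cytopathicity was scored once it was complete in untreated infected control cultures.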

[14] = system: HCT-116; experiment: Cytostatic activity against human HCT116 cells after 72 hrs by MTT assay; assay type: functional, cell-based; conditions: HCT-116, 72 h
Outline: (§6)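 Monolayers in DMEM with 10% FBS, 2 mM L-glutamine and penicillin/streptomycin, 37 °C, 5% CO2. Seeded at 1–3 × 10^4 cells/ml, then compound added in tenfold dilutions (10⁻⁸–10⁻⁴ M) for 72 h. MTT read at 570 nm; percent growth taken against time-zero and untreated controls. IC50 by linear regression; quadruplicate, at least two experiments.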

[15] = system: HaCaT; experiment: Cytostatic activity against human HaCaT cells after 72 hrs by MTT assay; assay type: ADME, cell-based; outline: as §6
[16] = Antioxidant activity assessed as inhibition of AAPH-induced linoleic acid lipid peroxidation by measuring conjugated diene hydroperoxide level; assay type: functional; set-up: concentration or dose not given beside the values; conditions: dose or concentration not given here
Outline: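 Linoleic acid sodium salt (10 μL of 16 mM) in 0.05 M phosphate buffer pH 7.4 at 37 °C. Oxidation started under air with 50 μL of 40 mM AAPH. Conjugated diene hydroperoxide formation followed as absorbance rise at 234 nm; control contains the same DMSO level. At least triplicate.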

[17] = system: Respiratory syncytial virus; experiment: Antiviral activity against RSV infected in human cervix carcinoma cells assessed as inhibition of virus-induced cytopathic effect at 0.32 to 100 uM; assay type: functional, organism-based; outline: as §1
[18] = system: Sindbis virus; experiment: Antiviral activity against Sindbis virus infected in african green monkey Vero cells assessed as inhibition of virus-induced cytopathic effect at 0.32 to 100 uM; assay type: functional, organism-based; outline: as §1
[19] = system: Human immunodeficiency virus 1; experiment: Antiviral activity against HIV1 3B infected in human CEM cells assessed as inhibition of virus-induced CEM giant cell formation at 0.32 to 100 uM after 4 days; assay type: functional, organism-based; conditions: CCRF-CEM; outline: as §2
[20] = system: HeLa; experiment: Cytostatic activity against human HeLa cells after 3 days by coulter counter analysis; assay type: functional, cell-based; conditions: 72 h; outline: as §4
[21] = system: MCF7; experiment: Cytostatic activity against human MCF7 cells after 72 hrs by MTT assay; assay type: functional, cell-based; conditions: MCF7, 72 h; outline: as §6
[22] = system: Influenza B virus; experiment: Antiviral activity against Influenza B virus infected in MDCK cells assessed as inhibition of virus-induced cytopathic effect at 0.32 to 100 uM; assay type: functional, organism-based; outline: as §5
[23] = system: Vesicular stomatitis virus; experiment: Antiviral activity against VSV infected in human lung fibroblast assessed as inhibition of virus-induced cytopathic effect at 0.32 to 100 uM; assay type: functional, organism-based
[24] = system: Human respirovirus 3; experiment: Antiviral activity against Parainfluenza virus 3 infected in african green monkey Vero cells assessed as inhibition of virus-induced cytopathic effect at 0.32 to 100 uM; assay type: functional, organism-based; outline: as §1
[25] = system: Influenza A virus; experiment: Antiviral activity against Influenza A virus H3N2 infected in MDCK cells assessed as inhibition of virus-induced cytopathic effect at 0.32 to 100 uM; assay type: functional, organism-based; outline: as §5
[26] = system: Feline coronavirus; experiment: Antiviral activity against Feline coronavirus infected in feline CRFK cells assessed as inhibition of virus-induced cytopathic effect at 0.32 to 100 uM; assay type: functional, organism-based; outline: as §1
[27] = system: NCI-H460; experiment: Cytostatic activity against human NCI-H460 cells after 72 hrs by MTT assay; assay type: functional, cell-based; conditions: NCI-H460, 72 h; outline: as §6
[28] = system: CCRF-CEM; experiment: Cytostatic activity against human CEM cells after 3 days by coulter counter analysis; assay type: functional, cell-based; conditions: 72 h; outline: as §4
[29] = system: Radical scavenging activity; experiment: Antioxidant activity assessed as DPPH free radical scavenging activity at 100 uM after 60 mins by spectrophotometric analysis; assay type: functional; outline: as §3
[30] = system: Glycine max; experiment: Inhibition of soybean LOX assessed as conversion of sodium linoleate to 13- hydroperoxylinoleic acid at 100 uM

Row | Structure (SMILES) | inhibition [1] | inhibition [2] | inhibition [3] | inhibition [4] | inhibition [5] | inhibition [6] | inhibition [7] | inhibition [8] | Activity [9] | inhibition [10] | pIC50 [11] | inhibition [12] | inhibition [13] | pIC50 [14] | pIC50 [15] | inhibition [16] | inhibition [17] | inhibition [18] | inhibition [19] | pIC50 [20] | other results
1 | CC(C(=O)NNC(=O)NCc1ccccc1)c1cccc(Cc2ccccc2)c1 (stereo not given) | inactive | inactive | inactive | inactive | inactive | inactive | inactive | inactive | 3% | inactive | 4.51 | inactive | inactive | 4.62 | 4.60 | 48% | inactive | inactive | inactive | 4.03 | pIC50 [21]: 4.92; inhibition [22]: inactive; inhibition [23]: inactive; inhibition [24]: inactive; inhibition [25]: inactive; inhibition [26]: inactive; pIC50 [27]: 4.55; pIC50 [28]: 4.31; Activity [29]: 9%; inhibition [30]: inactive
2 | CC(C(=O)NNC(=O)NC1CCCCC1)c1cccc(Oc2ccccc2)c1 (stereo not given) | inactive | inactive | inactive | inactive | inactive | inactive | inactive | inactive | 19% | inactive | 4.46 | inactive | inactive | 4.66 | 4.72 | 63% | inactive | inactive | inactive | 4.32 | pIC50 [21]: 4.77; inhibition [22]: inactive; inhibition [23]: inactive; inhibition [24]: inactive; inhibition [25]: inactive; inhibition [26]: inactive; pIC50 [27]: 4.62; pIC50 [28]: 4.28; Activity [29]: 22%; inhibition [30]: 13%
3 | CC(C(=O)NNC(=O)NCCc1ccccc1)c1cccc(Oc2ccccc2)c1 (stereo not given) | inactive | inactive | inactive | inactive | inactive | inactive | inactive | inactive | 4% | inactive | 4.28 | inactive | inactive | 4.74 | 4.82 | 51% | inactive | inactive | inactive | 4.19 | pIC50 [21]: 4.72; inhibition [22]: inactive; inhibition [23]: inactive; inhibition [24]: inactive; inhibition [25]: inactive; inhibition [26]: inactive; pIC50 [27]: 4.66; pIC50 [28]: 4.15; Activity [29]: 7%; inhibition [30]: 20%
4 | CC(C(=O)NNC(=O)NCCc1ccccc1)c1cccc(Cc2ccccc2)c1 (stereo not given) | inactive | inactive | inactive | inactive | inactive | inactive | inactive | inactive | 8% | inactive | 4.51 | inactive | inactive | 4.70 | 4.80 | 71% | inactive | inactive | inactive | 4.24 | pIC50 [21]: 4.82; inhibition [22]: inactive; inhibition [23]: inactive; inhibition [24]: inactive; inhibition [25]: inactive; inhibition [26]: inactive; pIC50 [27]: 4.66; pIC50 [28]: 4.54; Activity [29]: 15%; inhibition [30]: 17%

Reference: ChEMBL document CHEMBL2010803, “Novel NSAID 1-acyl-4-cycloalkyl/arylsemicarbazides and 1-acyl-5-benzyloxy/hydroxy carbamoylcarbazides as potential anticancer agents and antioxidants” (Eur J Med Chem, 2012)
